Results reported in ChEMBL document CHEMBL1255403, “Genetic dissection of azole resistance mechanisms in Candida albicans and their validation in a mouse model of disseminated infection” (2010).
≈ marks a conversion by molar mass, not a printed value.

Columns and labels:
Type in all cases: functional
[1] = system: Candida albicans; assay: Antibacterial activity against azole-susceptible Candida albicans DSY294 containing CIp10 to restore URA3 function infected in BALB/c mouse assessed as weight change administered intraperitoneally 1 hr post bacterial challenge measured 3 days post infection
In short: (§1)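 Female BALB/c mice (18 to 22 g) infected i.v. with saline suspension of C. albicans grown overnight in NGY medium. […] Percentage body weight change over 3 days; ED50 = dose reducing mean weight change below 50% of controls.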

[2] = system: Candida albicans; assay: Antibacterial activity against Fluconazole resistant Candida albicans DSY3083 containing tac1delta/delta genotype containing CIp10 to restore URA3 function infected in BALB/c mouse assessed as weight change administered intraperitoneally 1 hr post bacterial challenge measured 3 days post infection
[3] = system: Candida albicans; assay: Antibacterial activity against Fluconazole resistant Candida albicans DSY296 overexpressing multidrug transporter gene CDR1 and CDR2 and containing ERG11 G464S mutation containing CIp10 to restore URA3 function infected in BALB/c mouse assessed as effect on infection outcome score administered intraperitoneally 1 hr post bacterial challenge measured 3 days post infection
In short: (§2)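 Intravenous infection of female BALB/c mice with a strain-specific inoculum. […] ED50 was derived from the 3-day infection outcome score at 72 h.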

[4] = system: Candida albicans; assay: Antibacterial activity against Fluconazole resistant Candida albicans DSY3706 containing tac1delta/delta ERG11-1/ERG11-1 genotype infected in BALB/c mouse assessed as reduction in kidney microbial burden administered intraperitoneally 1 hr post bacterial challenge measured 3 days post infection
In short: (§3)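 At 72 h the left kidney was homogenised in saline and viable counts taken as log10 CFU/g. ED50 was the dose lowering the mean burden >1.5 log below controls.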

[5] = system: Candida albicans; assay: Antibacterial activity against azole-susceptible Candida albicans DSY294 containing CIp10 to restore URA3 function infected in BALB/c mouse assessed as effect on infection outcome score administered intraperitoneally 1 hr post bacterial challenge measured 3 days post infection; in short: as §2
[6] = system: Candida albicans; assay: Antibacterial activity against Fluconazole resistant Candida albicans DSY3606 containing tac1delta/delta ERG11-1/ERG11-1 (TAC1-5) genotype infected in BALB/c mouse assessed as reduction in kidney microbial burden administered intraperitoneally 1 hr post bacterial challenge measured 3 days post infection; in short: as §3
[7] = system: Candida albicans; assay: Antibacterial activity against Fluconazole resistant Candida albicans DSY3604 containing tac1delta/delta ERG11-1/ERG11-5 genotype by EUCAST standards based broth microdilution method sCandida albicans DSY294
[8] = system: Candida albicans; assay: Antibacterial activity against Fluconazole resistant Candida albicans DSY296 overexpressing multidrug transporter gene CDR1 and CDR2 and containing ERG11 G464S mutation containing CIp10 to restore URA3 function infected in BALB/c mouse assessed as weight change administered intraperitoneally 1 hr post bacterial challenge measured 3 days post infection
[9] = system: Candida albicans; assay: Antibacterial activity against Fluconazole resistant Candida albicans DSY3083 containing tac1delta/delta genotype containing CIp10 to restore URA3 function infected in BALB/c mouse assessed as reduction in kidney microbial burden administered intraperitoneally 1 hr post bacterial challenge measured 3 days post infection; in short: as §3
[10] = system: Candida albicans; assay: Antibacterial activity against Fluconazole resistant Candida albicans DSY3606 containing tac1delta/delta ERG11-1/ERG11-1 (TAC1-5) genotype infected in BALB/c mouse assessed as effect on infection outcome score administered intraperitoneally 1 hr post bacterial challenge measured 3 days post infection; in short: as §2
[11] = system: Candida albicans; assay: […] activity against Fluconazole resistant Candida albicans DSY3608 containing tac1delta/delta ERG11-1/ERG11-1 (TAC1-1) genotype by EUCAST standards based broth microdilution method sCandida albicans DSY294
[12] = system: Candida albicans; assay: Antibacterial activity against Fluconazole resistant Candida albicans DSY3752 containing (TAC1-5/TAC1-5 ERG11-1/ERG11-1) genotype by EUCAST standards based broth microdilution method
In short: (§4)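 Cells grew overnight in YEPD at 30°C and were diluted to 5 × 10^4 cells/ml in RPMI 1640 (MOPS 0.165 M, pH 7, 2% glucose, 1% DMSO). Drug from aqueous stock was 100-fold diluted. Plates ran 24 h at 35°C and were read at 450 nm. MIC was the concentration giving >50% OD decrease versus drug-free control.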

[13] = system: Candida albicans; assay: Antibacterial activity against Fluconazole resistant Candida albicans DSY296 overexpressing multidrug transporter gene CDR1 and CDR2 and containing ERG11 G464S mutation containing CIp10 to restore URA3 function infected in BALB/c mouse assessed as reduction in kidney microbial burden administered intraperitoneally 1 hr post bacterial challenge measured 3 days post infection; in short: as §3
[14] = system: Candida albicans; assay: Antibacterial activity against Fluconazole resistant Candida albicans DSY3083 containing tac1delta/delta genotype containing CIp10 to restore URA3 function infected in BALB/c mouse assessed as effect on infection outcome score administered intraperitoneally 1 hr post bacterial challenge measured 3 days post infection; in short: as §2
[15] = system: Candida albicans; assay: Antibacterial activity against Fluconazole resistant Candida albicans DSY3083 containing tac1delta/delta genotype by EUCAST standards based broth microdilution method; in short: as §4
[16] = system: Candida albicans; assay: Antibacterial activity against Fluconazole resistant Candida albicans DSY3706 containing tac1delta/delta ERG11-1/ERG11-1 genotype infected in BALB/c mouse administered intraperitoneally 1 hr post bacterial challenge measured 3 days post infection
In short: (§5)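 Female BALB/c mice (18–22 g) infected i.v. with a saline suspension of NGY-grown yeast. The challenge inoculum was strain-specific, set by pilot dose-finding. […] Endpoint at 72 h. Median of ED50s from kidney burden, weight change and outcome score.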

[17] = system: Candida albicans; assay: Antibacterial activity against Fluconazole resistant Candida albicans DSY3083 containing tac1delta/delta genotype containing CIp10 to restore URA3 function infected in BALB/c mouse administered intraperitoneally 1 hr post bacterial challenge measured 3 days post infection; in short: as §5
[18] = system: Candida albicans; assay: Antibacterial activity against Fluconazole resistant Candida albicans DSY3083 containing tac1delta/delta genotype by EUCAST standards based broth microdilution method sCandida albicans DSY294
[19] = system: Candida albicans; assay: Antibacterial activity against azole-susceptible Candida albicans DSY294 containing CIp10 to restore URA3 function infected in BALB/c mouse assessed as reduction in kidney microbial burden administered intraperitoneally 1 hr post bacterial challenge measured 3 days post infection; in short: as §3
[20] = system: Candida albicans; assay: Antibacterial activity against azole-susceptible Candida albicans DSY294 by EUCAST standards based broth microdilution method; in short: as §4
[21] = system: Candida albicans; assay: Antibacterial activity against azole-susceptible Candida albicans DSY294 containing CIp10 to restore URA3 function infected in BALB/c mouse administered intraperitoneally 1 hr post bacterial challenge measured 3 days post infection; in short: as §5
[22] = system: Candida albicans; assay: Antibacterial activity against Fluconazole resistant Candida albicans DSY3706 containing tac1delta/delta ERG11-1/ERG11-1 genotype infected in BALB/c mouse assessed as effect on infection outcome score administered intraperitoneally 1 hr post bacterial challenge measured 3 days post infection; in short: as §2
[23] = system: Candida albicans; assay: Antibacterial activity against Fluconazole resistant Candida albicans DSY3706 containing tac1delta/delta ERG11-1/ERG11-1 genotype by EUCAST standards based broth microdilution method; in short: as §4
[24] = system: Candida albicans; assay: Antibacterial activity against Fluconazole resistant Candida albicans DSY3706 containing tac1delta/delta ERG11-1/ERG11-1 genotype infected in BALB/c mouse assessed as weight change administered intraperitoneally 1 hr post bacterial challenge measured 3 days post infection; in short: as §1
[25] = system: Candida albicans; assay: Antibacterial activity against Fluconazole resistant Candida albicans DSY3606 containing tac1delta/delta ERG11-1/ERG11-1 (TAC1-5) genotype infected in BALB/c mouse administered intraperitoneally 1 hr post bacterial challenge measured 3 days post infection; in short: as §5
[26] = system: Candida albicans; assay: Antibacterial activity against Fluconazole resistant Candida albicans DSY3606 containing tac1delta/delta ERG11-1/ERG11-1 (TAC1-5) genotype by EUCAST standards based broth microdilution method; in short: as §4
[27] = system: Candida albicans; assay: Antibacterial activity against Fluconazole resistant Candida albicans DSY3606 containing tac1delta/delta ERG11-1/ERG11-1 (TAC1-5) genotype by EUCAST standards based broth microdilution method sCandida albicans DSY294
[28] = system: Candida albicans; assay: Antibacterial activity against Fluconazole resistant Candida albicans DSY296 overexpressing multidrug transporter gene CDR1 and CDR2 and containing ERG11 G464S mutation containing CIp10 to restore URA3 function infected in BALB/c mouse administered intraperitoneally 1 hr post bacterial challenge measured 3 days post infection; in short: as §5
[29] = system: Candida albicans; assay: Antibacterial activity against Fluconazole resistant Candida albicans DSY296 overexpressing multidrug transporter gene CDR1 and CDR2 and containing ERG11 G464S mutation by EUCAST standards based broth microdilution method; in short: as §4
[30] = system: Candida albicans; assay: […] activity against Fluconazole resistant Candida albicans DSY3752 containing (TAC1-5/TAC1-5 ERG11-1/ERG11-1) genotype by EUCAST standards based broth microdilution method sCandida albicans DSY294
[31] = system: Candida albicans; assay: Antibacterial activity against Fluconazole resistant Candida albicans DSY3608 containing tac1delta/delta ERG11-1/ERG11-1 (TAC1-1) genotype by EUCAST standards based broth microdilution method; in short: as §4
[32] = system: Candida albicans; assay: […] activity against Fluconazole resistant Candida albicans DSY3606 containing tac1delta/delta ERG11-1/ERG11-1 (TAC1-5) genotype infected in BALB/c mouse assessed as weight change administered intraperitoneally 1 hr post […] measured 3 days post infection
[33] = system: Candida albicans; assay: […] activity against Fluconazole resistant Candida albicans DSY3706 containing tac1delta/delta ERG11-1/ERG11-1 genotype by EUCAST standards based broth microdilution method sCandida albicans DSY294
[34] = system: Candida albicans; assay: Antibacterial activity against Fluconazole resistant Candida albicans DSY3604 containing tac1delta/delta ERG11-1/ERG11-5 genotype by EUCAST standards based broth microdilution method; in short: as §4
[35] = system: Candida albicans; assay: […] activity against Fluconazole resistant Candida albicans DSY296 overexpressing multidrug transporter gene CDR1 and CDR2 and containing ERG11 G464S mutation by EUCAST standards based broth microdilution method relative to wildtype sCandida albicans DSY294

Structure (SMILES) | fold change (FC) [7] | fold change (FC) [11] | MIC [12] [µg/mL] | MIC [15] [µg/mL] | fold change (FC) [18] | MIC [20] [µg/mL] | MIC [23] [µg/mL] | MIC [26] [µg/mL] | fold change (FC) [27] | MIC [29] [µg/mL] | fold change (FC) [30] | MIC [31] [µg/mL] | fold change (FC) [33] | MIC [34] [µg/mL] | fold change (FC) [35] | other results
OC(Cn1cncn1)(Cn1cncn1)c1ccc(F)cc1F [FLUCONAZOLE] | 8 | 1 | 4 (≈ 13.1 µM) | 4 (≈ 13.1 µM) | 16 | 0.25 (≈ 0.816 µM) | 0.25 (≈ 0.816 µM) | 4 (≈ 13.1 µM) | 16 | 64 (≈ 209 µM) | 16 | 0.25 (≈ 0.816 µM) | 1 | 2 (≈ 6.53 µM) | – | MIC [1]: 1 µg/mL (≈ 3.27 µM); MIC [2]: 10 µg/mL (≈ 32.7 µM); MIC [3]: 200 µg/mL (≈ 653 µM); MIC [4]: 3.5 µg/mL; MIC [5]: 3.5 µg/mL (≈ 11.4 µM); MIC [6]: 120 µg/mL; MIC [8]: 120 µg/mL (≈ 392 µM); MIC [9]: 10 µg/mL; MIC [10]: 120 µg/mL (≈ 392 µM); MIC [13]: > 200 µg/mL; MIC [14]: 10 µg/mL (≈ 32.7 µM); MIC [16]: 3.5 µg/mL (≈ 11.4 µM); MIC [17]: 10 µg/mL (≈ 32.7 µM); MIC [19]: 10 µg/mL; MIC [21]: 3.5 µg/mL (≈ 11.4 µM); MIC [22]: 3.5 µg/mL (≈ 11.4 µM); MIC [24]: 1 µg/mL (≈ 3.27 µM); MIC [25]: 120 µg/mL (≈ 392 µM); MIC [28]: 200 µg/mL (≈ 653 µM); MIC [32]: 120 µg/mL (≈ 392 µM)
CCC(C)n1ncn(-c2ccc(N3CCN(c4ccc(OCC5COC(Cn6cncn6)(c6ccc(Cl)cc6Cl)O5)cc4)CC3)cc2)c1=O (centres undefined) [ITRACONAZOLE] | 2 | 2 | 0.25 (≈ 0.354 µM) | 0.031 (≈ 0.0439 µM) | 2 | 0.0156 (≈ 0.0221 µM) | 0.0156 (≈ 0.0221 µM) | 0.125 (≈ 0.177 µM) | 8 | 0.25 (≈ 0.354 µM) | 16 | 0.031 (≈ 0.0439 µM) | 1 | 0.031 (≈ 0.0439 µM) | 16 | –
CC[C@@H]([C@H](C)O)n1ncn(-c2ccc(N3CCN(c4ccc(OC[C@@H]5CO[C@@](Cn6cncn6)(c6ccc(F)cc6F)C5)cc4)CC3)cc2)c1=O [POSACONAZOLE] | 1 | 1 | 0.25 (≈ 0.357 µM) | 0.031 (≈ 0.0442 µM) | 1 | 0.0312 (≈ 0.0445 µM) | 0.031 (≈ 0.0442 µM) | 0.25 (≈ 0.357 µM) | 8 | 0.25 (≈ 0.357 µM) | 8 | 0.031 (≈ 0.0442 µM) | 1 | 0.031 (≈ 0.0442 µM) | 8 | –
C[C@@H](c1ncncc1F)[C@](O)(Cn1cncn1)c1ccc(F)cc1F [VORICONAZOLE] | 8 | 1 | 0.125 (≈ 0.358 µM) | 0.125 (≈ 0.358 µM) | 16 | 0.0078 (≈ 0.0223 µM) | 0.0078 (≈ 0.0223 µM) | 0.125 (≈ 0.358 µM) | 16 | 2 (≈ 5.73 µM) | 16 | 0.0078 (≈ 0.0223 µM) | 1 | 0.0625 (≈ 0.179 µM) | 256 | –
